Measurements of several laboratories.
Htr1d: 5-hydroxytryptamine receptor 1D (Htr1d, Rattus norvegicus, UniProt P28565)
MMP8: Neutrophil collagenase (MMP8, Homo sapiens, UniProt P22894)
AR: Androgen receptor (AR, Homo sapiens, UniProt P10275)

CCN(CC)CCCC[C@H](NC(=O)[C@H](CC(C)C)NC(=O)[C@H](C)NC(=O)[C@H](Cc1ccccc1)NC(=O)c1ccc(C(C)(C)C)cc1)C(=O)N[C@@H](CO)C(=O)OC  inhibition (Cholecystokinin receptor type A (CCKAR, Homo sapiens, UniProt P32238); ligand displacement; radioligand; 10 µM): 33%
C#Cc1n[nH]c2c(-c3cn(C(C)c4ccccn4)c(=O)[nH]c3=O)cc(F)cc12 (stereo not drawn)  inhibition (Misshapen-like kinase 1 (MINK1, Homo sapiens, UniProt Q8N4C8); enzyme activity; inhibitor; 1 µM): -10.4%
Cc1ncc(C)n2nc(/C=C/c3nc(N4CCCC4)cc(N4CCOCC4)n3)nc12  inhibition (Htr1d; ligand displacement; 10 µM): -1%
NC(CO)C(=O)N/N=C/c1ccc(O)c(O)c1 (stereo not drawn)  inhibition (Genome polyprotein, protease (Coxsackievirus B3, UniProt P03313); enzyme activity; inhibitor; FRET; 50 µM): 55.9%
CCOC(=O)c1ccc(OC(=O)CCCCCNC(=N)N)cc1  inhibition (MMP8; enzyme activity; inhibitor; 10 µM): 7%
Cn1cc(-c2cc(F)cc(N3CCn4c(cc5c4CCCC5)C3=O)c2CO)cc(Nc2ccc(N3CCN(C4COC4)CC3)cn2)c1=O  inhibition (Serine/threonine-protein kinase WNK2 (WNK2, Homo sapiens, UniProt Q9Y3S1); enzyme activity; inhibitor; 0.1 µM): -12%
CC(C)=CCCC1(C)C=Cc2c(O)c3c(c(CC=C(C)C)c2O1)OC12C(=CC4CC1C(C)(C)OC2(C/C=C(/C)C(=O)O)C4O)C3=O (stereo not drawn)  inhibition (N-lysine methyltransferase KMT5A (KMT5A, Homo sapiens, UniProt Q9NQR1); cell-free assay; 10 µM): 7%
Clc1ccc2c(C3CCN(CCc4c[nH]c5ccccc45)CC3)c[nH]c2c1  inhibition (AR; ligand displacement; radioligand; 10 µM): 25%
O=C(Nc1cccnn1)N1CCN([C@@H]2CCOc3cc(C(F)(F)F)ccc32)CC1  inhibition (Htr1d; cell-free assay; 20 µM): 4%
COc1cc(Nc2ncc(F)c(Nc3ccc4c(n3)NC(=O)C(C)(C)O4)n2)cc(OC)c1OC  inhibition (Receptor-interacting serine/threonine-protein kinase 4 (RIPK4, Homo sapiens, UniProt P57078); binding; 10 µM): 96%
COc1ccc(S(=O)(=O)N(CC(=O)NO)CC(C)C)cc1  inhibition (MMP8; enzyme activity; inhibitor; 10 nM): 5%
COc1ccc(S(=O)(=O)N2CCCCC2)cc1C  inhibition (AR; ligand displacement; radioligand; 10 µM): < 30%
Cn1cc(-c2cccc(N3CCc4c(sc5c4CC(C)(C)C5)C3=O)c2CO)cc(Nc2ccncn2)c1=O  inhibition (G protein-coupled receptor kinase 3 (GRK3, Homo sapiens, UniProt P35626); enzyme activity; inhibitor; 1 µM): 16%
CN(C)C(=O)COC(=O)Cc1ccc(OC(=O)c2ccc(NC(=N)N)cc2)cc1  inhibition (MMP8; enzyme activity; inhibitor; 10 µM): 33%
C[C@H](C(=O)N[C@H]1COc2ccccc2[C@@H]1S(C)(=O)=O)c1ccc(F)cc1  inhibition (Carbonic anhydrase 2 (CA2, Homo sapiens, UniProt P00918); enzyme activity; inhibitor; 10 µM): 8%
